Measured values: ChEMBL document CHEMBL4396869, “Design and Synthesis of Selective Phosphodiesterase 4D (PDE4D) Allosteric Inhibitors for the Treatment of Fragile X Syndrome and Other Brain Disorders” (J Med Chem, 2019)
≈ marks a conversion by molar mass, not a printed value. Calls of active or inactive are those of the source. No cut-off for these calls is given here.

Key:
Homo sapiens [1] = organism: Homo sapiens; test: Selectivity ratio of IC50 for recombinant human wild-type His6-tagged PDE4D7 UCR1 domain (S129 residues) expressed in baculovirus infected Sf9 insect cells to IC50 for recombinant human His6-tagged PDE4D7 UCR1 S129D mutant expressed in baculovirus infected Sf9 insect cells
[2] = (§1) Inhibition of recombinant human wild-type His6-tagged PDE4D7 UCR1 domain (S129 residues) expressed in baculovirus infected Sf9 insect cells using cAMP as substrate preincubated for 5 to 10 mins followed by substrate addition and measured for 10 mins by yeast myokinase/pyruvate kinase/lactate dehydrogenase-coupled fluorescence assay
Homo sapiens [3] = organism: Homo sapiens; test: Selectivity ratio of IC50 for recombinant human His6-tagged PDE4B1 UCR1 S133D mutant expressed in baculovirus infected Sf9 insect cells to IC50 for recombinant human His6-tagged PDE4D7 UCR1 S129D mutant expressed in baculovirus infected Sf9 insect cells
[4] = target: 3',5'-cyclic-AMP phosphodiesterase 4B (Homo sapiens, UniProt Q07343, S133D); test: as §1, with “human” for “human wild-type”, “PDE4B1” for “PDE4D7”, “S133D mutant” for “domain (S129 residues)”
3',5'-cyclic-AMP phosphodiesterase 4B, sequence (Q07343 whole entry S133D): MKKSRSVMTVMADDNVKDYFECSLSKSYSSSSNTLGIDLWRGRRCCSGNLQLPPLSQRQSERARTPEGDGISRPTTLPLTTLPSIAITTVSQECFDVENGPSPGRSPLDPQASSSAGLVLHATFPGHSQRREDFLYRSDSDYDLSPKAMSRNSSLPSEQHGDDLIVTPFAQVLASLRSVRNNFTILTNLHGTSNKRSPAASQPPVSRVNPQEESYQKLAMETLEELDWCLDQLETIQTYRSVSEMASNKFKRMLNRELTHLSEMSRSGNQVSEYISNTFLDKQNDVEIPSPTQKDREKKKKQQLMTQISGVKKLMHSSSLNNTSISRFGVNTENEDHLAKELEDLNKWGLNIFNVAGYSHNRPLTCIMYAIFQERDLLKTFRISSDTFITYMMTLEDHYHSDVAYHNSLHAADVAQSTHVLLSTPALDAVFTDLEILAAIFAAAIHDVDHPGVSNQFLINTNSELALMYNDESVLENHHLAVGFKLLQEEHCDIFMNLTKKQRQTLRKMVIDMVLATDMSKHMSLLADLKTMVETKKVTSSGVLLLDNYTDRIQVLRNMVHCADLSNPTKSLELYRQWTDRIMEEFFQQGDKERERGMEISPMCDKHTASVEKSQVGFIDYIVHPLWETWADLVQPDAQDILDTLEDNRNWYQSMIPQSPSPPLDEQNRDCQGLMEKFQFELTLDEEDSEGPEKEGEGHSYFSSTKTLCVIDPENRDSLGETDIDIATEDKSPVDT

[5] = as §1, with “human” for “human wild-type”, “S129D mutant” for “domain (S129 residues)”
Mus musculus [6] = test: Induction of emesis in ICR mouse assessed as reduction in ketamine/xylazine-induced duration of anesthesia at 10 to 30 mg/kg, po pretreated for 30 mins followed by ketamine/xylazine addition; assay type: organism-based; conditions: in vivo
How it was run: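 Male ICR mice, 25–30 g. Test agents given by oral gavage in 5% DMSO, 5% Solutol in PBS, or rolipram IP; ketamine (80 mg/kg) plus xylazine (10 mg/kg) IP given 30 min after PO or 15 min after IP dosing. Endpoint: time from loss to return of righting reflex.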

Mus musculus [7] = test: Memory enhancement effect in ICR mouse assessed as improvement in novel object discrimination at 1 to 3 mg/kg, po administered via gavage measured for 5 mins by open field test; assay type: functional, organism-based
How it was run: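 Male ICR mice (25–30 g), dosed by oral gavage in 5% DMSO, 5% Solutol in PBS. Three phases in an open field box: 10 min habituation on day 1, 5 min training with identical objects on day 2, 5 min test with familiar and novel objects on day 3 (24 h delay). Exploration times recorded; discrimination index d2 = (b − a)/(a + b).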

[8] = Stability in human liver microsomes assessed as parent compound remaining at 1 uM measured after 30 mins by LC-MS/MS analysis; assay type: ADME, Microsome; conditions: read-out: Stability
How it was run: (§2)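 Liver microsome stability run by a contract lab using standard protocols. Parent compound remaining measured after 30 min incubation.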

[9] = Stability in dog liver microsomes assessed as parent compound remaining at 1 uM measured after 30 mins by LC-MS/MS analysis; assay type: ADME, Canis lupus familiaris, Microsome; conditions: read-out: Stability; how it was run: as §2
[10] = Stability in mouse liver microsomes assessed as parent compound remaining at 1 uM measured after 30 mins by LC-MS/MS analysis; assay type: ADME, Microsome; conditions: read-out: Stability; how it was run: as §2
[11] = Stability in rat liver microsomes assessed as parent compound remaining at 1 uM measured after 30 mins by LC-MS/MS analysis; assay type: ADME, Microsome; conditions: read-out: Stability; how it was run: as §2
[12] = Stability in monkey liver microsomes assessed as parent compound remaining at 1 uM measured after 30 mins by LC-MS/MS analysis; assay type: ADME, Macaca mulatta, Microsome; conditions: rhesus monkey, read-out: Stability; how it was run: as §2
[13] = Permeability across apical to basal side in MDCK-MDR1 cells; assay type: ADME, cell-based, Canis lupus familiaris; conditions: dog
How it was run: (§3)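 Cellular permeability in MDCK-MDR1 cells, apical-to-basal and basal-to-apical, run by a contract lab using standard protocols. Efflux ratio taken as B-A/A-B.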

[14] = Permeability across basal to apical side in MDCK-MDR1 cells; assay type: ADME, cell-based, Canis lupus familiaris; conditions: dog; how it was run: as §3
[15] = Efflux ratio of permeability across basal to apical side over apical to basal side in MDCK-MDR1 cells; assay type: ADME, cell-based, Canis lupus familiaris; conditions: dog
[16] = Aqueous kinetic solubility of the compound at pH 7 at 100 uM measured after 1 hr; assay type: physicochemical; conditions: buffer, pH 7, 1 h
[17] = Solubility of the compound in FaSSIF; assay type: physicochemical; conditions: simulated gi fluid
How it was run: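 Kinetic solubility measured in fasted state simulated intestinal fluid (FaSSIF), run by a contract lab using standard protocols.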

[18] = Protein binding in human plasma; assay type: ADME, cell-free; conditions: read-out: PPB
[19] = Protein binding in dog plasma; assay type: ADME, cell-free, Canis lupus familiaris; conditions: read-out: PPB
[20] = Protein binding in rat plasma; assay type: ADME, cell-free; conditions: read-out: PPB
[21] = Protein binding in mouse plasma; assay type: ADME, cell-free; conditions: read-out: PPB
[22] = Inhibition of recombinant human His6-tagged PDE4D7 UCR1 S129D mutant expressed in baculovirus infected Sf9 insect cells using cAMP as substrate preincubated for 5 to 10 mins followed by substrate addition and measured for 10 mins in presence of BSA by yeast myokinase/pyruvate kinase/lactate dehydrogenase-coupled fluorescence assay
Cytochrome P450 3A4 = Cytochrome P450 3A4 (Homo sapiens, UniProt P08684); test: Inhibition of CYP3A4 (unknown origin) by fluorescence-based assay; assay type: ADME
Cytochrome P450 3A4, sequence (P08684 whole entry): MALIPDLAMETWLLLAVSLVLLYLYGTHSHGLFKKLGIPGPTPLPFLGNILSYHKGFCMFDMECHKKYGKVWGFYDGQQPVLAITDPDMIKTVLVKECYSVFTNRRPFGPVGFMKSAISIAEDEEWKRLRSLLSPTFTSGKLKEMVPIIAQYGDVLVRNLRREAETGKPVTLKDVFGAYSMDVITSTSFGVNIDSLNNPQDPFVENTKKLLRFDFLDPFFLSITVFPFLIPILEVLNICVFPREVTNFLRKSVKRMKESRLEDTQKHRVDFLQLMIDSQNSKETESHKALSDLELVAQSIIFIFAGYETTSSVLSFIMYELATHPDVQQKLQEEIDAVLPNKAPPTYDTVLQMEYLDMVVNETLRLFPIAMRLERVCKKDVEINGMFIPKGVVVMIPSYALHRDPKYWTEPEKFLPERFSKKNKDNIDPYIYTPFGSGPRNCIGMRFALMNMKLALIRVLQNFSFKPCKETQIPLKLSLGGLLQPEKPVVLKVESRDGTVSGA
How it was run: (§4)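 CYP inhibition run with a fluorescent substrate by a contract laboratory under standard protocols; IC50 reported.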

Cytochrome P450 2C19 = Cytochrome P450 2C19 (Homo sapiens, UniProt P33261); test: Inhibition of […] (unknown origin) by fluorescence-based assay; assay type: ADME; how it was run: as §4
Cytochrome P450 2C19, sequence (P33261 whole entry): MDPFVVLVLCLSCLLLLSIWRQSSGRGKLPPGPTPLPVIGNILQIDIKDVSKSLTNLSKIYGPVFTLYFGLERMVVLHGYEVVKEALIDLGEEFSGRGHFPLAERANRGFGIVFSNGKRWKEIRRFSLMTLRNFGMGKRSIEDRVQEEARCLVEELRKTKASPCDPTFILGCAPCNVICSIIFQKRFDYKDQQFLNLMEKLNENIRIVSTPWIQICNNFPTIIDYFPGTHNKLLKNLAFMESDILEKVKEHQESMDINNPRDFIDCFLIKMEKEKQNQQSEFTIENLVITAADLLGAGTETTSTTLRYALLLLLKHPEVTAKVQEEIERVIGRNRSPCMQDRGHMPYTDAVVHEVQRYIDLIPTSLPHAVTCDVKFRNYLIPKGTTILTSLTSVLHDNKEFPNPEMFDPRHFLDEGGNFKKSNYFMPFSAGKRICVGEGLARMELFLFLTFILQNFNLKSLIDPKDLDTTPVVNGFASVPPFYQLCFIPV

Cytochrome P450 2D6 = Cytochrome P450 2D6 (Homo sapiens, UniProt P10635); test: Inhibition of CYP2D6 (unknown origin) by fluorescence-based assay; assay type: ADME; how it was run: as §4
Cytochrome P450 2D6, sequence (P10635 whole entry): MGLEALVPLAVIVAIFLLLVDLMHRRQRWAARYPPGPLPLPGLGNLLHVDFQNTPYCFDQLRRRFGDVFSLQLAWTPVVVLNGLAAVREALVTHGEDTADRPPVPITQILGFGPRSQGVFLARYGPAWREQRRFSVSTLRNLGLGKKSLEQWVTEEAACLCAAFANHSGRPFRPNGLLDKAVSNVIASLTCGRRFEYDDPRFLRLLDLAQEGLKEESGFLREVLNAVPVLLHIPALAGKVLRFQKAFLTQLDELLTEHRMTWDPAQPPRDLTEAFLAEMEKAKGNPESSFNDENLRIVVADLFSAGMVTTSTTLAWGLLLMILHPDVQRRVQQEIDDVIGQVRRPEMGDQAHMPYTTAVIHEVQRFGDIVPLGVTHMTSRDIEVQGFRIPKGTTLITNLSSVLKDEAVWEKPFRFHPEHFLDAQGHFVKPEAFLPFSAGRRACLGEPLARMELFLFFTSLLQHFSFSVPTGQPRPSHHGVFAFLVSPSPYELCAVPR

Cytochrome P450 2C9 = Cytochrome P450 2C9 (Homo sapiens, UniProt P11712); test: Inhibition of CYP2C9 (unknown origin) by fluorescence-based assay; assay type: ADME; how it was run: as §4
Cytochrome P450 2C9, sequence (P11712 whole entry): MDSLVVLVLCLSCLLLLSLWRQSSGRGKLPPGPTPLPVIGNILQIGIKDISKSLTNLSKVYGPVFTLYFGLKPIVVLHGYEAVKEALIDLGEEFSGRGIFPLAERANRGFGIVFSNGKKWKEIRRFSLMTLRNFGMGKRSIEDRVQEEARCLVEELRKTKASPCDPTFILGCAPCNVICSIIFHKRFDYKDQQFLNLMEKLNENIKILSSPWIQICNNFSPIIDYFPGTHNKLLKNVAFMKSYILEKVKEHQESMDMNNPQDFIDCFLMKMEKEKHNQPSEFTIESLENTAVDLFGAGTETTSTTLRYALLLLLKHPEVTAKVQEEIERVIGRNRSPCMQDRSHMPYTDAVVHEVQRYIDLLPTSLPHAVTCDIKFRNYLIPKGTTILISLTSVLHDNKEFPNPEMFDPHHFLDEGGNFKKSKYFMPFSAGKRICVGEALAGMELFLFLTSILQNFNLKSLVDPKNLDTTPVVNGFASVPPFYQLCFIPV

[23] = Oral bioavailability in mouse; assay type: ADME, organism-based; conditions: in vivo
[24] = Ratio of AUC in po dosed mouse brain to plasma; assay type: ADME, organism-based
How it was run: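 Mice were dosed orally in 5% DMSO, 5% Solutol, 90% PBS. Drug exposure was measured in plasma and brain, and the ratio was taken from brain AUC over plasma AUC.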

[25] = Half life in po dosed mouse plasma; assay type: ADME, organism-based; conditions: in vivo
[26] = Half life in po dosed mouse brain; assay type: ADME, organism-based; conditions: in vivo
[27] = Therapeutic index, ratio of compound effect for induction of emesis in ICR mouse assessed as reduction in ketamine/xylazine-induced duration of anesthesia at 10 to 30 mg/kg, po to compound effect for memory enhancement effect in ICR mouse assessed as improvement in novel object discrimination at 1 to 3 mg/kg, po; assay type: toxicity, organism-based; conditions: in vivo
How it was run: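 Male ICR mice (25–30 g) were gavaged with compound in 5% DMSO, 5% Solutol in PBS. Object recognition ran as 10 min habituation on day 1, 5 min training on day 2 and 5 min testing on day 3, scored as d2 = (b−a)/(a+b). Thirty minutes after an oral dose, ketamine 80 mg/kg plus xylazine 10 mg/kg was given IP, and anesthesia duration was timed from loss to return of the righting reflex. The index compares effective doses in the two tests.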

[28] = Stability in human hepatocytes assessed as parent compound remaining measured after 4 hrs by LC-UV/MS/MS analysis; assay type: ADME, cell-based, Hepatocyte; conditions: read-out: Stability
How it was run: (§5)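 Metabolite identification run with cryopreserved hepatocytes from male Wistar rats and from humans, 0.5×10^6 cells/mL in suspension, incubated 4 h at 37 °C. Incubation medium analysed by LC-UV/MS/MS.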

[29] = Stability in Wistar rat hepatocytes assessed as parent compound remaining measured after 4 hrs by LC-UV/MS/MS analysis; assay type: ADME, cell-based, Hepatocyte; conditions: read-out: Stability; how it was run: as §5

CCc1cc(Cc2ccc(CC(N)=O)cc2)nc(-c2cccc(Cl)c2)n1 gave a Ratio IC50 (Homo sapiens [1]) of 184, an IC50 [2] of 313 nM and a Ratio IC50 (Homo sapiens [3]) of 132. The IC50 [4] was 225 nM, the IC50 [5] was 1.7 nM and the Activity (Mus musculus [6]) was “Toxic”. For the same compound, the Activity (Mus musculus [7]) was “Active”, the remaining at 0.5 h, 1 µM [8] was 54 to 90% and the remaining at 0.5 h, 1 µM [9] was 54 to 90%. It also gave a remaining at 0.5 h, 1 µM [10] of 54 to 90%, a remaining at 0.5 h, 1 µM [11] of 54 to 90% and a remaining at 0.5 h, 1 µM [12] of 54 to 90%. For the same compound, the permeability [13] was 24.1 ×10⁻⁶ cm/s, the permeability [14] was 22 ×10⁻⁶ cm/s and the Ratio [15] was 0.9. It also gave a Kinetic_solubility [16] of under 1.6 µM, a solubility [17] of 100 µM (≈ 36.6 µg/mL) and a fraction unbound [18] of 0.002 to 0.005. For the same compound, the fraction unbound [19] was 0.002 to 0.005, the fraction unbound [20] was 0.002 to 0.005 and the fraction unbound [21] was 0.002 to 0.005. For the same compound, the inhibition [22] was “Active”, the IC50 (Cytochrome P450 3A4) was 5900 nM and the IC50 (Cytochrome P450 2C19) was 29000 nM. It also gave an IC50 (Cytochrome P450 2D6) of over 100000 nM, an IC50 (Cytochrome P450 2C9) of over 100000 nM and a bioavailability [23] of 53%. For the same compound, the “Ratio AUC” value [24] was 2.7, the t1/2 [25] was 27.6 min and the t1/2 [26] was 26.4 min. The selectivity ratio [27] was 10, the remaining at 4 h [28] was 93.2% and the remaining at 4 h [29] was 66.8%.
With CCc1nc(Nc2ccc(CCO)cc2)nc(-c2cccc(Cl)c2)n1 the Ratio IC50 (Homo sapiens [1]) was 204, the IC50 [2] was 102 nM and the Ratio IC50 (Homo sapiens [3]) was 48. It also gave an IC50 [4] of 24 nM and an IC50 [5] of 0.5 nM.
CCc1nc(Nc2ccc(CCCO)cc2)nc(-c2cccc(Cl)c2)n1 gave an IC50 [2] of 27 nM, an IC50 [4] of 11 nM and an IC50 [5] of 0.2 nM.
CCc1cc(Oc2ccc(CC(N)=O)cc2)nc(-c2cccc(Cl)c2)n1 gave an IC50 [2] of 2430 nM, an IC50 [4] of 953 nM and an IC50 [5] of 35 nM.
Work on OCCc1ccc(Nc2cc(-c3cccc(Cl)c3)nc3c2CCC3)cc1 yielded a Ratio IC50 (Homo sapiens [1]) of 226, an IC50 [2] of 2110 nM and a Ratio IC50 (Homo sapiens [3]) of 60. The IC50 [4] was 562 nM and the IC50 [5] was 9 nM.
With CCc1nc(Nc2ccc(CC(=O)O)cc2)nc(-c2cccc(Cl)c2)n1 the Ratio IC50 (Homo sapiens [1]) was 6, the IC50 [2] was 4040 nM and the Ratio IC50 (Homo sapiens [3]) was 1. The IC50 [4] was 781 nM and the IC50 [5] was 681 nM.
In the case of CN(C)C(=O)Cc1ccc(Nc2cc(-c3cccc(Cl)c3)nc3c2CCC3)cc1, the IC50 [2] is reported as 914 nM, the IC50 [4] is reported as 356 nM and the IC50 [5] is reported as 51 nM.
Work on CCc1nc(Nc2ccc(CO)cc2)nc(-c2cccc(Cl)c2)n1 yielded an IC50 [2] of 351 nM, an IC50 [4] of 105 nM and an IC50 [5] of 12 nM.
With CCc1nc(Nc2ccc(C(C)C(=O)O)cc2)nc(-c2cccc(Cl)c2)n1 (stereo not drawn) the IC50 [2] was over 10000 nM, the Ratio IC50 (Homo sapiens [3]) was 11 and the IC50 [4] was 1090 nM. The IC50 [5] was 96 nM.
In the case of CCc1nc(Nc2ccc(C(N)=O)cc2)nc(-c2cccc(Cl)c2)n1, the Ratio IC50 (Homo sapiens [1]) is reported as 11, the IC50 [2] is reported as 252 nM and the Ratio IC50 (Homo sapiens [3]) is reported as 2. The IC50 [4] was 44 nM and the IC50 [5] was 22 nM.
With NC(=O)CCc1ccc(Nc2cc(-c3cccc(Cl)c3)nc3c2CCC3)cc1 the IC50 [2] was 1280 nM, the IC50 [4] was 166 nM and the IC50 [5] was 35 nM.
In the case of OCCc1cccc(Nc2cc(-c3cccc(Cl)c3)nc3c2CCC3)c1, the IC50 [2] is reported as 6320 nM, the IC50 [4] is reported as 1420 nM and the IC50 [5] is reported as 226 nM.
CCc1cc(Oc2ccc(CCO)cc2)nc(-c2cccc(Cl)c2)n1 showed an IC50 [2] of 251 nM, an IC50 [4] of 58 nM and an IC50 [5] of 1.8 nM.
